Non-standard residues stand in square brackets, D forms with d. Residues, ends and D or L forms follow the SMILES beside them.
Assays:
[1] = Solubility of lyophilized peptide in PBS or water; assay type: physicochemical
Aβ(1–40) aggregates [2] = target: T1, Aβ(1–40) aggregates (Homo sapiens, UniProt P05067); experiment: Nanoparticle tracking analysis; assay type: biochemical
Procedure, shortened: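 Aβ(1-40) stock prepared by dissolving in 50% acetonitrile, relyophilizing, and reconstituting in urea/glycine buffer at 12 mg/mL. Samples: 28 µM Aβ alone or with 1.4 µM test peptide, or peptide alone. Nanosight LM10, 405 nm laser, video capture started immediately. One 60-s video per time point over 2 h, room temperature, camera level 13. Buffers 0.02 µm-filtered. Number concentration taken from the instrument-defined scattering volume. Only particles above ~30 nm are detected.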

Aβ(1–40) aggregates [3] = target: T1, Aβ(1–40) aggregates; experiment: Dynamic light scattering; assay type: biochemical; conditions: 28 μM Aβ, 1.4 μM peptide; 37 °C; 2 h; z-averaged hydrodynamic diameter; Aβ alone 400 nm after 2 h
[4] = target: Aβ(1–40) fibril formation (Homo sapiens, UniProt P05067); experiment: Thioflavin T; assay type: biochemical; conditions: 28 μM Aβ, 1.4 μM peptide; PBSA, 37 °C, up to 48 h; three replicates
Procedure, shortened: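 Aβ(1-40) stock in urea/glycine buffer, previously relyophilized from 50% acetonitrile. 28 µM Aβ incubated in PBSA at 37 °C alone or with 2.8, 1.4 or 0.28 µM test peptide. At 1 or 4, 24 and 48 h, aliquots mixed with 10 µM ThT in PBS. Excitation 440 nm, emission scanned 460–500 nm. Three serial spectra averaged, ThT/PBS background subtracted, 480 nm intensity compared.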

Aβ(1–40) fibrils = Aβ(1–40) fibrils (Homo sapiens, UniProt P05067); experiment: Transmission electron microscopy; assay type: biochemical; conditions: 28 μM Aβ + 1.4 μM peptide; 24 h at 37 °C; PBSA
Chain of Aβ(1–40) fibrils (P05067 672-711 limits assumed): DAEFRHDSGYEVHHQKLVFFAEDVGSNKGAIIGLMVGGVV

T1 sequence (P05067 672-711 limits assumed): as above
Chain of Aβ(1–40) fibril formation (P05067 672-711 limits assumed): as above

- solubility ([1]; aqueous buffer): > 650 µg/mL
- solubility ([1]; water): > 600 µM
- particles from peptide alone (NTA) (Aβ(1–40) aggregates [2]; 1.4 μM peptide in the absence of Aβ, detection limit ~30 nm, data not shown): no detectable particles above background
- initial particle number concentration relative to Aβ alone (NTA) (Aβ(1–40) aggregates [2]; 28 μM Aβ, 1.4 μM peptide, PBSA, room temperature, shortly after mixing): about 2 fold
- mean hydrodynamic diameter of aggregates after 2 h (NTA) (Aβ(1–40) aggregates [2]; 28 μM Aβ, 1.4 μM peptide, number-averaged): ~ 400 nm
- mean hydrodynamic diameter of aggregates shortly after mixing (NTA) (Aβ(1–40) aggregates [2]; 28 μM Aβ, 1.4 μM peptide, number-averaged, Aβ alone ~80 nm): 120 nm
- inhibition of ThT fluorescence at 20:1 Aβ/peptide [4]: partially inhibited
Structure (SMILES): CC[C@H](C)[C@@H]1NC(=O)[C@H]([C@@H](C)O)NC(=O)[C@H](Cc2ccc(O)cc2)NC(=O)[C@H](CCCNC(=N)N)NC(=O)[C@@H]2CCCN2C(=O)[C@H]2CCCN2C(=O)[C@H]([C@@H](C)O)NC(=O)[C@H](C(C)C)NC(=O)[C@H](C(C)C)NC(=O)[C@H](CCCCN)NC(=O)[C@H](CO)NC(=O)[C@H](CCC(N)=O)NC(=O)[C@H](CO)NC(=O)[C@H](Cc2ccc(O)cc2)NC(=O)[C@H](CO)NC(=O)[C@H](Cc2ccc(O)cc2)NC(=O)[C@@H]2CCCN2C(=O)[C@H](CO)NC(=O)[C@H](CC(C)C)NC(=O)[C@H](CC(C)C)NC(=O)[C@H](C)NC(=O)[C@H](C)NC1=O [CG3] (cyclo(SKVVT[dP]PRYTIAALLSPYSYSQ))
- effect on size and growth rate of Aβ aggregates (DLS) (Aβ(1–40) aggregates [3]): size and growth rate of Aβ aggregates increased
- Aβ aggregate morphology by TEM (Aβ(1–40) fibrils): still a large number of fibrils, but many appeared to be shorter

From PMC5051546 (ACS chemical neuroscience, 2016)
